Among the data in ChEMBL document CHEMBL1131231, “New azole antifungals. 2. Synthesis and antifungal activity of heterocyclecarboxamide derivatives of 3-amino-2-aryl-1-azolyl-2-butanol” (1998) are MIC and Protection values, retold here.

Holding throughout (format): functional
A short description of experiment [1]: The compound was tested in vitro for antifungal activity against 6 filamentous fungi. In a few lines: (§1)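 Agar dilution on Kimmig's agar with 0.5% glycerol; ATCC or clinical isolates, inocula at 10⁵ cfu/mL. Drugs from 800 μg/mL stock in 50% ethanol, 2-fold serial dilutions 80 to 0.03 μg/mL in plates. Incubated 25 °C, 48 h for yeasts, 120 h for filamentous fungi. Value is geometric mean of MICs (μg/mL); >80 taken as 160, ≤0.03 as 0.03.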

In experiment [2] the test system is Candida albicans. The experiment in a line: In vivo antifungal activity against murine candidosis model after peroral administration with 0.5 mg/kg at various time intervals. (percent protection for 100% mortality with untreated group). Conditions: route oral. In short, it runs like this:
(§2)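 Male mice, groups of 10, infected iv with 0.2 mL Candida albicans at (2–8) × 10⁷ cfu/mL. Oral suspension in 1% Tween + 0.2% carboxymethylcellulose in water, given 1, 4 and 24 h post-infection; vehicle controls and a fluconazole group at the same dose. Survival scored on days 1, 2, 3, 5, 7, 9, reported as % surviving on the day untreated, or fluconazole-treated, mortality reached 100%.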

For experiment [3], the system named is Candida albicans. The experiment in a line: In vivo antifungal activity against murine candidosis model after peroral administration with 0.5 mg/kg at various time intervals. (percent protection for 100% mortality with fluconazole-treated group.). Conditions: route oral. In a few lines:
as §2

Experiment [4] is described as follows: The compound was tested in vitro for antifungal activity against 10 yeasts. In a few lines: as §1

≈ marks a conversion by molar mass, not a printed value. Bounds are passed on as bounds.

By MIC is commonly meant the least concentration at which growth counts as inhibited. Low values mean a more susceptible organism, high ones a less susceptible organism. As to `C[C@@H](NC(=O)c1ccn(-c2ccc(Cl)cc2)c1)[C@](O)(Cn1cncn1)c1ccc(F)cc1F`, the results for the MIC in experiment [1] and in experiment [4] were 17 µg/mL (≈ 36 µM) and 1.2 µg/mL (≈ 2.54 µM), respectively. The Protection in experiment [2] and in experiment [3] was 0% in each case.
On to `C[C@@H](NC(=O)c1nc(-c2ccc(Cl)cc2)ns1)[C@](O)(Cn1cncn1)c1ccc(F)cc1F`, for which the MIC in experiment [1] was more than 80 µg/mL; in experiment [4] it was 11 µg/mL (≈ 22.4 µM). Moreover, the Protection is recorded as 10% in experiment [2] and 0% in experiment [3].
The corresponding values for `Cc1oc(-c2ccc(Cl)cc2)cc1C(=O)N[C@H](C)[C@](O)(Cn1cncn1)c1ccc(F)cc1F` are 10 µg/mL (≈ 20.5 µM), 0.9 µg/mL (≈ 1.85 µM), 100% and 0%.
Turning to `Cc1nc(-c2ccc(Cl)cc2)oc1C(=O)N[C@H](C)[C@](O)(Cn1cncn1)c1ccc(F)cc1F`, the values for the MIC in experiment [1] and in experiment [4] were 40 µg/mL (≈ 82 µM) and 3.7 µg/mL (≈ 7.58 µM), respectively. Also, the values for the Protection in experiment [2] and in experiment [3] were 40% and 0%, respectively.
The corresponding values for `Cc1nc(Oc2ccc(Cl)cc2)sc1C(=O)N[C@H](C)[C@](O)(Cn1cncn1)c1ccc(F)cc1F` are 4 µg/mL (≈ 7.69 µM), 1.5 µg/mL (≈ 2.88 µM), 10% and 0%.
For `C[C@@H](NC(=O)c1nc(-c2ccc(Cl)cc2)no1)[C@](O)(Cn1cncn1)c1ccc(F)cc1F`, in that order: 80 µg/mL (≈ 168 µM), 2.1 µg/mL (≈ 4.42 µM), 80% and 10%.
The corresponding values for `Cc1nc(-c2ccc(C#N)cc2)sc1C(=O)N(C)[C@H](C)[C@](O)(Cn1cncn1)c1ccc(F)cc1F` are 4.5 µg/mL (≈ 8.85 µM), 0.8 µg/mL (≈ 1.57 µM), 100% and 100%.
Consider `C[C@@H](NC(=O)c1noc(-c2ccc(Cl)cc2)n1)[C@](O)(Cn1cncn1)c1ccc(F)cc1F`, for which the MIC in experiment [1] turned out to be 32 µg/mL (≈ 67.4 µM); in experiment [4] it was 2.1 µg/mL (≈ 4.42 µM). Further, the results for the Protection in experiment [2] and in experiment [3] were 100% and 10%, respectively.
For `C[C@@H](NC(=O)c1sc(-c2ccc(C3N=NN=N3)cc2)nc1C(F)(F)F)[C@](O)(Cn1cncn1)c1ccc(F)cc1F`, in that order: more than 80 µg/mL, 75 µg/mL (≈ 127 µM), 30% and 0%.
On to `C[C@@H](NC(=O)c1ccc(-c2ccc(Cl)cc2)s1)[C@](O)(Cn1cncn1)c1ccc(F)cc1F`, for which the MIC worked out at 3.5 µg/mL (≈ 7.16 µM) in experiment [1] and 0.2 µg/mL (≈ 0.409 µM) in experiment [4]. Also, the Protection in experiment [2] and in experiment [3] was 100% throughout.
Take `Cc1nc(-c2ccc(C(F)(F)F)cc2)sc1C(=O)N[C@H](C)[C@](O)(Cn1cncn1)c1ccc(F)cc1F`: the MIC in experiment [1] amounted to 2.2 µg/mL (≈ 4.09 µM); in experiment [4] it was 0.9 µg/mL (≈ 1.67 µM). In addition, the Protection in experiment [2] and in experiment [3] was 100% each time.
On to `C[C@@H](NC(=O)c1sc(-c2ccc(C#N)cc2)nc1C(F)(F)F)[C@](O)(Cn1cncn1)c1ccc(F)cc1F`, for which the results for the minimal inhibitory concentration (MIC) in experiment [1] and in experiment [4] were 28 µg/mL (≈ 51 µM) and 2.9 µg/mL (≈ 5.29 µM), respectively. Moreover, the Protection is listed as 100% in experiment [2] and less than 50% in experiment [3].
The corresponding values for `Cc1nc(-c2ccc(OC(F)(F)F)cc2)sc1C(=O)N[C@H](C)[C@](O)(Cn1cncn1)c1ccc(F)cc1F` are 1.6 µg/mL (≈ 2.89 µM), 1.3 µg/mL (≈ 2.35 µM), 100% and 100%.
For `Cc1nc(-c2ccc(OCC(F)(F)C(F)F)cc2)sc1C(=O)N[C@H](C)[C@](O)(Cn1cncn1)c1ccc(F)cc1F`, in that order: 2.2 µg/mL (≈ 3.67 µM), 1.3 µg/mL (≈ 2.17 µM), 100% and 0%.
For the molecule `Cc1nc(-c2ccc(C(=N)NO)cc2)sc1C(=O)N[C@H](C)[C@](O)(Cn1cncn1)c1ccc(F)cc1F`, the MIC was determined as 80 µg/mL (≈ 152 µM) in experiment [1] and 12 µg/mL (≈ 22.7 µM) in experiment [4]. The Protection in experiment [2] and in experiment [3] was 0% in each case.
